# In ChEMBL document CHEMBL4689842, “EUbOPEN Chemogenomics Library wave 1” (2021):
# “And” between values parts separate entries of the source, which are not always exact repeats. Equal values may be shown once.
# Tested on: U2OS
# Test: Multiplex assay against U2OS
# Format: toxicity, cell-based
# Conditions: human
# Summary of the method: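 Live cells carried four stains from seeding: Hoechst33342, BioTracker Green Microtubule Cytoskeleton Dye, MitoTracker Red and Annexin V Alexa Fluor 680. They were imaged on a CQ1 microscope at 37°C and 5% CO2 after compound addition. Using CellPathfinder machine-learning gating, cells were split into Hoechst high-intensity objects or normal cells, normal cells into healthy, pyknosed or fragmented nuclei, and pyknosed cells into mitotic or apoptotic; tubulin, mitochondrial-mass and membrane-permeability phenotypes are per cents of healthy-nucleus cells.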
# [1] = 12 h, 10 µM, compound concentration 10 uM, replicate 1
# [2] = 12 h, 10 µM, compound concentration 10 uM, replicate 2
# [3] = 24 h, 10 µM, compound concentration 10 uM, replicate 1
# [4] = 24 h, 10 µM, compound concentration 10 uM, replicate 2
# [5] = 12 h, 1 µM, compound concentration 1 uM, replicate 1
# [6] = 12 h, 1 µM, compound concentration 1 uM, replicate 2
# [7] = 24 h, 1 µM, compound concentration 1 uM, replicate 1
# [8] = 24 h, 1 µM, compound concentration 1 uM, replicate 2
# [9] = 48 h, 1 µM, compound concentration 1 uM, replicate 1
# [10] = 48 h, 1 µM, compound concentration 1 uM, replicate 2
# [11] = 48 h, 10 µM, compound concentration 10 uM, replicate 1
# [12] = 48 h, 10 µM, compound concentration 10 uM, replicate 2
compound,measurement,setting,value
CN1C(=O)c2sccc2N(C)c2nc(Nc3ccc(S(N)(=O)=O)cc3)ncc21,Population Apoptotic (%),[1],30% and 31%
same,Population Fragmented Nuclei (%),[1],5% and 4%
same,Population Healthy Nuclei (%),[1],88% and 84%
same,Population Hoechst High Intensity Objects (%),[1],1%
same,Population Membrane Permeable-Phenotype (%),[1],14% and 7%
same,Population Mitochondria Different-Phenotype (%),[1],17% and 22%
same,Population Mitotic Cells (%),[1],70% and 68%
same,Population Normal (%),[1],98%
same,Population Pyknosed Nuclei (%),[1],5% and 10%
same,Population Tubulin-Different-Phenotype (%),[1],15% and 31%
same,Total Cell Count,[1],144 and 172
same,Population Fragmented Nuclei (%),[2],6% and 13%
same,Population Healthy Nuclei (%),[2],83% and 78%
same,Population Hoechst High Intensity Objects (%),[2],8% and 19%
same,Population Membrane Permeable-Phenotype (%),[2],19% and 8%
same,Population Mitochondria Different-Phenotype (%),[2],36% and 35%
same,Population Mitotic Cells (%),[2],90% and 66%
same,Population Normal (%),[2],91% and 80%
same,Population Pyknosed Nuclei (%),[2],9% and 7%
same,Population Tubulin-Different-Phenotype (%),[2],18% and 21%
same,Total Cell Count,[2],94 and 98
same,Population Apoptotic (%),[3],28% and 42%
same,Population Fragmented Nuclei (%),[3],4% and 6%
same,Population Healthy Nuclei (%),[3],92% and 84%
same,Population Hoechst High Intensity Objects (%),[3],0% and 1%
same,Population Membrane Permeable-Phenotype (%),[3],7% and 6%
same,Population Mitochondria Different-Phenotype (%),[3],15% and 44%
same,Population Mitotic Cells (%),[3],71% and 57%
same,Population Normal (%),[3],99% and 98%
same,Population Pyknosed Nuclei (%),[3],2% and 9%
same,Population Tubulin-Different-Phenotype (%),[3],42%
same,Total Cell Count,[3],142 and 237
same,Population Fragmented Nuclei (%),[4],9% and 12%
same,Population Healthy Nuclei (%),[4],80%
same,Population Hoechst High Intensity Objects (%),[4],8% and 12%
same,Population Membrane Permeable-Phenotype (%),[4],11%
same,Population Mitochondria Different-Phenotype (%),[4],57% and 27%
same,Population Mitotic Cells (%),[4],63% and 100%
same,Population Normal (%),[4],91% and 87%
same,Population Pyknosed Nuclei (%),[4],10% and 3%
same,Population Tubulin-Different-Phenotype (%),[4],17% and 40%
same,Total Cell Count,[4],112 and 90
CN1CCCC(n2nc(Cc3ccc(Cl)cc3)c3ccccc3c2=O)CC1.Cl (configuration not stated) [AZELASTINE HYDROCHLORIDE],Population Apoptotic (%),[5],42%
same,Population Fragmented Nuclei (%),[5],12%
same,Population Healthy Nuclei (%),[5],71%
same,Population Hoechst High Intensity Objects (%),[5],8%
same,Population Membrane Permeable-Phenotype (%),[5],11%
same,Population Mitochondria Different-Phenotype (%),[5],64%
same,Population Mitotic Cells (%),[5],57%
same,Population Normal (%),[5],91%
same,Population Pyknosed Nuclei (%),[5],16%
same,Population Tubulin-Different-Phenotype (%),[5],70%
same,Total Cell Count,[5],95
same,Population Apoptotic (%),[6],25%
same,Population Fragmented Nuclei (%),[6],6%
same,Population Healthy Nuclei (%),[6],84%
same,Population Hoechst High Intensity Objects (%),[6],11%
same,Population Membrane Permeable-Phenotype (%),[6],7%
same,Population Mitochondria Different-Phenotype (%),[6],57%
same,Population Mitotic Cells (%),[6],75%
same,Population Normal (%),[6],88%
same,Population Pyknosed Nuclei (%),[6],8%
same,Population Tubulin-Different-Phenotype (%),[6],68%
same,Total Cell Count,[6],51
same,Population Apoptotic (%),[1],63%
same,Population Fragmented Nuclei (%),[1],18%
same,Population Healthy Nuclei (%),[1],52%
same,Population Hoechst High Intensity Objects (%),[1],12%
same,Population Membrane Permeable-Phenotype (%),[1],77%
same,Population Mitochondria Different-Phenotype (%),[1],97%
same,Population Mitotic Cells (%),[1],36%
same,Population Normal (%),[1],87%
same,Population Pyknosed Nuclei (%),[1],28%
same,Population Tubulin-Different-Phenotype (%),[1],97%
same,Total Cell Count,[1],87
same,Population Apoptotic (%),[2],57%
same,Population Fragmented Nuclei (%),[2],14%
same,Population Healthy Nuclei (%),[2],70%
same,Population Hoechst High Intensity Objects (%),[2],4%
same,Population Membrane Permeable-Phenotype (%),[2],84%
same,Population Mitochondria Different-Phenotype (%),[2],98%
same,Population Mitotic Cells (%),[2],42%
same,Population Normal (%),[2],95%
same,Population Pyknosed Nuclei (%),[2],15%
same,Population Tubulin-Different-Phenotype (%),[2],100%
same,Total Cell Count,[2],96
same,Population Apoptotic (%),[7],33%
same,Population Fragmented Nuclei (%),[7],16%
same,Population Healthy Nuclei (%),[7],65%
same,Population Hoechst High Intensity Objects (%),[7],5%
same,Population Membrane Permeable-Phenotype (%),[7],5%
same,Population Mitochondria Different-Phenotype (%),[7],70%
same,Population Mitotic Cells (%),[7],66%
same,Population Normal (%),[7],94%
same,Population Pyknosed Nuclei (%),[7],17%
same,Population Tubulin-Different-Phenotype (%),[7],68%
same,Total Cell Count,[7],108
same,Population Apoptotic (%),[8],50%
same,Population Fragmented Nuclei (%),[8],7%
same,Population Healthy Nuclei (%),[8],76%
same,Population Hoechst High Intensity Objects (%),[8],8%
same,Population Membrane Permeable-Phenotype (%),[8],10%
same,Population Mitochondria Different-Phenotype (%),[8],57%
same,Population Mitotic Cells (%),[8],50%
same,Population Normal (%),[8],91%
same,Population Pyknosed Nuclei (%),[8],15%
same,Population Tubulin-Different-Phenotype (%),[8],50%
same,Total Cell Count,[8],57
same,Population Apoptotic (%),[3],90%
same,Population Fragmented Nuclei (%),[3],29%
same,Population Healthy Nuclei (%),[3],46%
same,Population Hoechst High Intensity Objects (%),[3],10%
same,Population Membrane Permeable-Phenotype (%),[3],95%
same,Population Mitochondria Different-Phenotype (%),[3],97%
same,Population Mitotic Cells (%),[3],9%
same,Population Normal (%),[3],89%
same,Population Pyknosed Nuclei (%),[3],24%
same,Population Tubulin-Different-Phenotype (%),[3],100%
same,Total Cell Count,[3],99
same,Population Apoptotic (%),[4],95%
same,Population Fragmented Nuclei (%),[4],16%
same,Population Healthy Nuclei (%),[4],58%
same,Population Hoechst High Intensity Objects (%),[4],4%
same,Population Membrane Permeable-Phenotype (%),[4],98%
same,Population Mitochondria Different-Phenotype (%),[4],100%
same,Population Mitotic Cells (%),[4],4%
same,Population Normal (%),[4],95%
same,Population Pyknosed Nuclei (%),[4],25%
same,Total Cell Count,[4],96
same,Population Apoptotic (%),[9],54%
same,Population Fragmented Nuclei (%),[9],15%
same,Population Healthy Nuclei (%),[9],67%
same,Population Hoechst High Intensity Objects (%),[9],6%
same,Population Membrane Permeable-Phenotype (%),[9],5%
same,Population Mitochondria Different-Phenotype (%),[9],37%
same,Population Mitotic Cells (%),[9],45%
same,Population Normal (%),[9],93%
same,Population Pyknosed Nuclei (%),[9],16%
same,Population Tubulin-Different-Phenotype (%),[9],53%
same,Total Cell Count,[9],143
same,Population Apoptotic (%),[10],50%
same,Population Fragmented Nuclei (%),[10],11%
same,Population Healthy Nuclei (%),[10],74%
same,Population Hoechst High Intensity Objects (%),[10],7%
same,Population Membrane Permeable-Phenotype (%),[10],16%
same,Population Mitochondria Different-Phenotype (%),[10],41%
same,Population Mitotic Cells (%),[10],50%
same,Population Normal (%),[10],92%
same,Population Pyknosed Nuclei (%),[10],14%
same,Population Tubulin-Different-Phenotype (%),[10],47%
same,Total Cell Count,[10],77
same,Population Apoptotic (%),[11],87%
same,Population Fragmented Nuclei (%),[11],23%
same,Population Healthy Nuclei (%),[11],39%
same,Population Hoechst High Intensity Objects (%),[11],11%
same,Population Membrane Permeable-Phenotype (%),[11],93%
same,Population Mitochondria Different-Phenotype (%),[11],100%
same,Population Mitotic Cells (%),[11],12%
same,Population Normal (%),[11],88%
same,Population Pyknosed Nuclei (%),[11],36%
same,Total Cell Count,[11],95
same,Population Apoptotic (%),[12],93%
same,Population Fragmented Nuclei (%),[12],22%
same,Population Healthy Nuclei (%),[12],48%
same,Population Hoechst High Intensity Objects (%),[12],5%
same,Population Membrane Permeable-Phenotype (%),[12],98%
same,Population Mitochondria Different-Phenotype (%),[12],98%
same,Population Mitotic Cells (%),[12],6%
same,Population Normal (%),[12],94%
same,Population Pyknosed Nuclei (%),[12],29%
same,Population Tubulin-Different-Phenotype (%),[12],100%
same,Total Cell Count,[12],119
